ARNT-TACC3 inh = disruptors of human ARNT/TACC3 interaction; Q9Y6A5; AlphaScreen His-ARNT PAS-B/GST-TACC3 binding, luminescence; TACC3 fragment carries E629A point mutation; actives 0.66% (n = 390,000); inhibition, % at 9.99 µM;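 active = mean inhibition of replicates at least 50% and at least half of replicates each reaching 50%; inconclusive = half or more replicates reach 50% but mean below 50%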;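 note: 0% = complete ARNT plus TACC3 wells and 100% = ARNT alone without TACC3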
FN deposition inh = fibronectin deposition inhibition | inhibition, % at 12.6 µM | AH1F fibroblasts, Alexa488-fibronectin deposition fluorescence, overnight | actives 0.086% (n = 350,000);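 active = mean inhibition across replicates of 30% or more, regardless of how many single replicates reach that level; inconclusive = mean under 30% yet at least half of replicates reach 30%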;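 note: positive control wells lacked labelled fibronectin entirely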
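Assay system: AH1F fibroblasts / Quantity: 10000 cells per well / Medium: DMEM plus 2% serum, read in PBS / Reagent: labelled fibronectin 24 nM / Dosing: single dose, pinned / Times: 1 h cell attachment, overnight exposure to compound and label / Signal: fluorescence, ex 485 nm, em 525 nm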
SIRT5 inh = blocks human SIRT5 desuccinylation of peptide. Q9NXA8. Purified SirT5, succinyl-peptide AMC, trypsin-coupled fluorescence. inhibition, % at 15 µM. actives 1.1% (n = 330,000); in the data active = inhibition above about 15%; inconclusive = no clear call, values can overlap the other calls
Target sequence (Q9NXA8 whole entry, looked up): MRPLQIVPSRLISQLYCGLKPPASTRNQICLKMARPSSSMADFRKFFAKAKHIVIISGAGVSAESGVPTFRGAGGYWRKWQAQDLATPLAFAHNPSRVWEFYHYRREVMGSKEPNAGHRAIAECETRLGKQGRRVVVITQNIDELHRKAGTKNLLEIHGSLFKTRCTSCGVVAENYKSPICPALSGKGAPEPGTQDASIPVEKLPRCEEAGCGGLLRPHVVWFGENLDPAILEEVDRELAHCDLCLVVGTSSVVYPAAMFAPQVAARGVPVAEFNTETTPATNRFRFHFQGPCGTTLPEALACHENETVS
FGF22 binding = shifts melting point of recombinant human FGF22 | Q9HCT0 | recombinant FGF22 thermal shift, SYPRO orange fluorescence; percent of sucrose octasulfate shift, DMSO zero | activity (Tm shift, normalised), % at 9.99 µM | actives 1.5% (n = 340,000);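 active = mean Tm shift, scaled 0 neutral to 100 positive control, at about 1.3% or above, every replicate too, limit read from the data; inconclusive = no clear call, values can overlap the other calls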
Target sequence (Q9HCT0 whole entry, looked up): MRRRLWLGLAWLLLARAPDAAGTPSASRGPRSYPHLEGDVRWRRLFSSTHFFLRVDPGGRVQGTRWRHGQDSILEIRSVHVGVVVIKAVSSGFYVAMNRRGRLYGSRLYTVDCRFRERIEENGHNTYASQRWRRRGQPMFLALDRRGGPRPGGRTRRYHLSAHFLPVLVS
XiGFP reactiv = reactivates the inactive X chromosome in mouse fibroblasts | AID 743238 | XiGFP mouse fibroblasts, % GFP-positive cells imaging, 3 d; cells co-treated with 5-aza-dC sensitizer; scaled so ellipticine positive control = 100% | actives 0.055% (n = 360,000) | activation, % at 7.58 µM;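 active = mean normalized replicate activation at least 10% and every replicate at or above 10%; inconclusive = only one of the two criteria met; inactive = mean below 10% and not all replicates reach 10%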;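 note: 0% = median of on-plate neutral control wells and 100% = ellipticine 6 µM median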
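Assay system: SV40-immortalized XiGFP fibroblast cells, line 68-5-11; buffer or medium: DMEM plus 5-aza-dC sensitizer; compound: one concentration, pinned; timing: compounds 3 days, fix/stain 15 min at room temperature; benchmarks: positive control ellipticine, 6 µM final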
DENV2 CPE = protects cells from dengue virus 2 cytopathic effect | DENV2-infected cells, cytopathic effect rescue, plate reader | CPE inhibition, % at 9.99 µM | actives 1.7% (n = 350,000) | AID 651640; in the data active = CPE inhibition above about 20%, passing the limit was not always enough; inconclusive = no clear call, values can overlap the other calls; tested in BHK-21 cells;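 note: 0% = median of neutral control wells and 100% = median of positive control wells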
Active calls of the source: *; ! = not active in a repeat. A selection: hits, their analogues and other compounds. The true share with any hit is near 3.8%.

Results for S=C(NN=Cc1ccccn1)N(Cc1ccccn1)Cc1ccccn1 ?
ARNT-TACC3 inh: 59*; FN deposition inh: 8; SIRT5 inh: -1; FGF22 binding: 0; XiGFP reactiv: 0; DENV2 CPE: 13

What do the screens show for `Cn1cnc(S(=O)(=O)N[C@@H]2CC[C@H](CC(=O)Nc3ccccc3)O[C@H]2CO)c1`?
ARNT-TACC3 inh: 1; FN deposition inh: -8; SIRT5 inh: -8; FGF22 binding: 0; XiGFP reactiv: 0; DENV2 CPE: inconclusive

How did COC(=O)[C@@]12C[C@@H](CC(=O)NCCCN3CCCC3=O)C(=O)N(Cc3ccco3)C1=CCC(C)(C)C2 do in these assays?
FN deposition inh: 4; SIRT5 inh: -1; FGF22 binding: 0; XiGFP reactiv: 0; DENV2 CPE: -10

Results for Cc1cc(Br)cn2c(Cc3cccc(F)c3)c(-c3ccc(C#N)cc3)nc12 ?
FN deposition inh: 30*; SIRT5 inh: -1; FGF22 binding: 0; XiGFP reactiv: 0; DENV2 CPE: 1

How did O=C(c1cccc(Cl)c1)C1CCCN(C(=O)c2ccc3c(c2)OCO3)C1 (centres undefined) do in these assays?
ARNT-TACC3 inh: -8; FN deposition inh: -5; SIRT5 inh: -2; FGF22 binding: 0; XiGFP reactiv: 0; DENV2 CPE: -1

Results for COC1=CC(=Cc2c(N)n3nc(CC(=O)N4CCCCC4)sc3nc2=O)C=C(OC)C1=O ?
ARNT-TACC3 inh: -6; FN deposition inh: -5; SIRT5 inh: 32*; FGF22 binding: 0; XiGFP reactiv: 0; DENV2 CPE: 7

Results for C[C@H](CO)N1C[C@H](C)[C@@H](CN(C)C(=O)Nc2ccc3c(c2)OCO3)Oc2c(NS(=O)(=O)c3ccc(F)cc3)cccc2C1=O ?
ARNT-TACC3 inh: 14; FN deposition inh: 1; SIRT5 inh: -3; FGF22 binding: 0; XiGFP reactiv: 0; DENV2 CPE: 48*!

How did CCCNC(=O)N[C@H]1C=C[C@H](CC(=O)N2CCN(C)CC2)O[C@@H]1CO do in these assays?
ARNT-TACC3 inh: -8; FN deposition inh: 1; SIRT5 inh: 1; FGF22 binding: 0; XiGFP reactiv: 0; DENV2 CPE: 25*

What do the screens show for `Cc1ccc(S(=O)(=O)N=Nc2c(O)[nH]c3ccccc23)cc1`?
ARNT-TACC3 inh: 0

How did CCOC(=O)c1ccc(NC(=O)c2ccc(NC(=O)c3ccccc3)cc2)cc1 do in these assays?
ARNT-TACC3 inh: -5; FN deposition inh: 11

How did CCN(CC)C(=O)C1=C(C)N(Cc2ccccc2)C(=O)C(CC(=O)NC2CCCCC2)C1 (centres undefined) do in these assays?
FN deposition inh: -1; FGF22 binding: 44*; XiGFP reactiv: 0; DENV2 CPE: 3

Results for O=C(C[C@@H]1CC[C@H]2[C@@H](COC[C@H](O)CN2Cc2cccc(Cl)c2)O1)NCC1CCCCC1 ?
ARNT-TACC3 inh: -11; FN deposition inh: -6; FGF22 binding: 0; XiGFP reactiv: 0; DENV2 CPE: 9

What do the screens show for `CC(C)NC(=O)Nc1ccc2c(c1)C(=O)N([C@H](C)CO)C[C@@H](C)[C@@H](CN(C)Cc1ccc(C(=O)O)cc1)OCCCC[C@H](C)O2`?
ARNT-TACC3 inh: -1; FN deposition inh: 9; SIRT5 inh: -3; FGF22 binding: 1; XiGFP reactiv: 0; DENV2 CPE: 39*

What do the screens show for `CC(NC(=O)CN(C)S(=O)(=O)c1cnc[nH]1)c1ccccc1` (centres undefined)?
ARNT-TACC3 inh: 1; FN deposition inh: 4; SIRT5 inh: 0; FGF22 binding: 44*; XiGFP reactiv: 0; DENV2 CPE: -2

Results for COCC#Cc1ccc([C@@H]2[C@@H](CO)N3C(=O)CN(C(=O)C4CCCC4)C[C@H]23)cc1 ?
FN deposition inh: -6; SIRT5 inh: 3; XiGFP reactiv: 0; DENV2 CPE: 0

What do the screens show for `CC(C)(C)c1[nH]nc2c1C(c1ccsc1)C(C#N)=C(N)O2` (centres undefined)?
FN deposition inh: 3; SIRT5 inh: 2; FGF22 binding: 43*; XiGFP reactiv: 0; DENV2 CPE: -2

Results for C[C@@H]1CN([C@@H](C)CO)C(=O)c2cc(NC(=O)CCC(F)(F)F)ccc2O[C@@H]1CN(C)CC1CCCCC1 ?
ARNT-TACC3 inh: -1; FN deposition inh: -6; SIRT5 inh: 4; FGF22 binding: 0; XiGFP reactiv: -1; DENV2 CPE: 22*

What do the screens show for `CC(C)NC(=O)Nc1ccc2c(c1)C(=O)N([C@H](C)CO)C[C@@H](C)[C@H](CN(C)Cc1ccc(C(=O)O)cc1)OCCCC[C@H](C)O2`?
ARNT-TACC3 inh: -9; FN deposition inh: 1; SIRT5 inh: 0; FGF22 binding: 0; XiGFP reactiv: 0; DENV2 CPE: 2

How did CCCNC(=O)N1[C@H](CO)[C@H](c2ccc(C3=CCCC3)cc2)[C@@H]1CNC(C)=O do in these assays?
ARNT-TACC3 inh: -8; FN deposition inh: 18; XiGFP reactiv: 0; DENV2 CPE: -11

Results for CN(C(=O)c1ccccc1Cl)c1ccccc1C(=O)NCc1ccccc1 ?
ARNT-TACC3 inh: 0; FN deposition inh: 2; SIRT5 inh: -3; FGF22 binding: 0; XiGFP reactiv: 0; DENV2 CPE: -1

How did C[C@H]1CN([C@@H](C)CO)C(=O)Cc2cc(NS(=O)(=O)c3ccccc3)ccc2O[C@H]1CN(C)Cc1ccc(-c2ccccc2)cc1 do in these assays?
ARNT-TACC3 inh: 1; SIRT5 inh: 9; FGF22 binding: 0; XiGFP reactiv: 0; DENV2 CPE: inconclusive

What do the screens show for `O=C(C[C@H]1C=C[C@H](NC(=O)Cc2ccccn2)[C@H](CO)O1)NCCc1ccncc1`?
ARNT-TACC3 inh: 12; FN deposition inh: -23; SIRT5 inh: -3; FGF22 binding: 1; XiGFP reactiv: 0; DENV2 CPE: -3

What do the screens show for `C/C(=N\Nc1ccc(C(=O)O)cc1)c1ccc(Cl)s1`?
ARNT-TACC3 inh: 9; FN deposition inh: 4; SIRT5 inh: 23*; FGF22 binding: 0; XiGFP reactiv: 0; DENV2 CPE: 0

How did CCOc1ccc(OCC)c(S(=O)(=O)N2CCOCC2)c1 do in these assays?
ARNT-TACC3 inh: -9; FN deposition inh: 2; SIRT5 inh: 3; FGF22 binding: 0; XiGFP reactiv: 0; DENV2 CPE: -5

Results for CN(Cc1cccc(F)c1)C(=O)c1ccc(NS(=O)(=O)c2ccc3[nH]c(=O)[nH]c3c2)cc1 ?
ARNT-TACC3 inh: 28; FN deposition inh: -1; SIRT5 inh: -3; FGF22 binding: 0; XiGFP reactiv: 0; DENV2 CPE: 2

How did C[C@H](CO)N1C[C@H](C)[C@@H](CN(C)Cc2ccc(Cl)c(Cl)c2)OCCCC[C@H](C)Oc2ccc(NC(=O)Nc3cccc4ccccc34)cc2C1=O do in these assays?
SIRT5 inh: 2; FGF22 binding: -1; XiGFP reactiv: -1; DENV2 CPE: 33*

Compound activity (PubChem)
